Screening data deposited in PubChem BioAssay by Broad Institute.
MITF TRPM1 HTS – activators of MITF-driven TRPM1 promoter reporter, primary screen, cell-based, SK-MEL-5, luciferase, single point; 300,000 tested, 0.75% active; AID 588334, 2011; SK-MEL-5 TRPM1-promoter luciferase, 24 h; % of positive control, neutral wells = 0; activation, % at 12.5 µM;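 active = mean activation of at least 80% with every replicate also reaching 80%; inconclusive = mean reaches 80% but some replicate falls short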
esBAF inh – Bmi1 luciferase reporter increase in mESCs, primary screen, esBAF inhibitor project, mouse ES cells, Bmi1 luciferase knock-in, single point. 24 h; 100% = twice the neutral-well signal. reporter increase, % at 12.5 µM. 350,000 tested, 2% active. AID 602393, 2012; in the data active = activation above about 40%; inconclusive = no clear call, values can overlap the other calls;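 note: a rise in the Bmi1 reporter signal indicates esBAF inhibition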
Casp6 inh – human caspase-6 inhibitors, primary screen, biochemical, VEID-R110 fluorescence, single point, set 2; P55212; purified caspase-6, Z-VEID-R110 cleavage fluorescence; inhibition, % at 12.5 µM; 350,000 tested, 0.53% active;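 active = mean inhibition across replicates at least about 35%, with every replicate also reaching that limit, limit read from the data; inconclusive = only one of the two criteria met; inactive = neither criterion met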
XiGFP reactiv – activators of inactive X chromosome reactivation, primary screen, imaging, XiGFP fibroblasts, GFP high-content imaging, set 2; 360,000 tested, 0.055% active; activation, % at 7.58 µM; XiGFP mouse fibroblasts, % GFP-positive cells imaging, 3 d; cells co-treated with 5-aza-dC sensitizer; scaled so ellipticine positive control = 100%;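 active = mean normalized replicate activation at least 10% and every replicate at or above 10%; inconclusive = only one of the two criteria met; inactive = mean below 10% and not all replicates reach 10%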
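Material: SV40-immortalized XiGFP fibroblast cells, line 68-5-11 | Buffer or medium: DMEM containing 5-aza-dC | Dosing: One concentration, pinned | Times: 3 d treatment, 15 min room-temperature fixation | Controls: Ellipticine 6 µM positive control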
Wnt act – Wnt/beta-catenin pathway activators, primary screen, cell-based, plate reader, single point; 300,000 tested, 1.2% active; Wnt/beta-catenin reporter cell assay, activator; activation, % at 9.35 µM; in the data active = activation above about 30%, passing the limit was not always enough; inconclusive = no clear call, values can overlap the other calls
NSD2 HMT inh – NSD2 histone methyltransferase inhibitors, primary screen, biochemical, AlphaScreen, single concentration, set 2; Histone-lysine N-methyltransferase NSD2 (Homo sapiens), O96028; inhibition, % at 12.5 µM; NSD2 peptide methylation, 120 min; 310,000 tested, 0.54% active; in the data active = inhibition above about 50%
Numbers stand for hits. An excerpt weighted towards active compounds, which were near 3% of everything screened.

Results for Nc1ccc2oc(-c3ccccc3Cl)cc(=O)c2c1O ?
MITF TRPM1 HTS: inactive; esBAF inh: 59.7; Casp6 inh: inactive; XiGFP reactiv: inactive; Wnt act: inactive

Results for O=C(NC1CCCCCCC1)c1ccccc1O ?
MITF TRPM1 HTS: inactive; esBAF inh: 92; Wnt act: inactive; NSD2 HMT inh: inactive

Results for O=C(C1CCOCC1)N1CC(=O)N2[C@H](C1)[C@H](c1ccc(C#CC3CCCCC3)cc1)[C@@H]2CO ?
Casp6 inh: inactive; XiGFP reactiv: inactive

Results for Cc1cccc(S(=O)(=O)N2C[C@H](O)COC[C@@H]3O[C@H](CC(=O)Nc4ccc(-c5ccccc5)cc4)CC[C@H]32)c1 ?
esBAF inh: inactive; Casp6 inh: inactive; XiGFP reactiv: inactive

What do the screens show for `Cc1cccc(/C=N/NC(=O)c2cc(Br)ccc2OCc2ccccc2)n1`?
MITF TRPM1 HTS: inactive; esBAF inh: inactive; Casp6 inh: inactive; Wnt act: inactive; NSD2 HMT inh: inactive

Results for COc1cccc(-c2cc(C(=O)N3CCOCC3)no2)c1 ?
MITF TRPM1 HTS: inactive; esBAF inh: inactive; Casp6 inh: inactive; XiGFP reactiv: inactive; Wnt act: inactive; NSD2 HMT inh: inactive

What do the screens show for `CC(C)NC(=O)N[C@H]1CC[C@H](CCNC(=O)C2CCCC2)O[C@H]1CO`?
esBAF inh: inactive; Casp6 inh: inactive; XiGFP reactiv: inactive

What do the screens show for `O=C(/C=C\Nc1ccc2c(c1)OCO2)c1cccs1`?
MITF TRPM1 HTS: inactive; esBAF inh: inactive; Casp6 inh: inactive; XiGFP reactiv: inactive; Wnt act: inactive; NSD2 HMT inh: inactive

What do the screens show for `Clc1cccc(-c2nc3ccc(Br)cn3c2Cc2ccsc2)c1`?
esBAF inh: 43.0; Casp6 inh: inactive; XiGFP reactiv: inactive; Wnt act: inactive

What do the screens show for `CO[C@H]1CN(C)C(=O)c2cc(NC(=O)NC(C)C)ccc2OC[C@H](C)N(C(=O)CC2CC2)C[C@H]1C`?
esBAF inh: inactive; Casp6 inh: inactive; XiGFP reactiv: inactive

What do the screens show for `CCOC(=O)c1c(C)[nH]c(C(=O)OCc2ccccc2F)c1C`?
MITF TRPM1 HTS: inconclusive; esBAF inh: inactive; Casp6 inh: inactive; XiGFP reactiv: inactive; Wnt act: inactive; NSD2 HMT inh: inactive

How did CC(C)C(=O)N1CCC1(C)C(=O)Nc1cc(-c2ccccc2)nn1C (centres undefined) do in these assays?
esBAF inh: 49.9; Casp6 inh: inactive; XiGFP reactiv: inactive; Wnt act: inactive

Results for Cc1cccc2sc(NC(=O)C3CCCO3)nc12 (centres undefined) ?
MITF TRPM1 HTS: inactive; esBAF inh: 74; Casp6 inh: inactive; NSD2 HMT inh: inactive

How did CC(C)C#Cc1cnc2c(c1)C(=O)N([C@@H](C)CO)C[C@@H](C)[C@H](CN(C)Cc1ccccn1)O2 do in these assays?
Casp6 inh: inactive; XiGFP reactiv: inactive

How did O=[N+]([O-])c1ccccc1/C=N/OCc1ccccc1 do in these assays?
MITF TRPM1 HTS: 101.1; esBAF inh: 64.6; Casp6 inh: inactive; XiGFP reactiv: inactive; Wnt act: inactive; NSD2 HMT inh: inactive

Results for O=C(c1cc(-c2cccc(O)c2)on1)N1CCOCC1 ?
esBAF inh: inactive; Casp6 inh: inactive; XiGFP reactiv: inactive; Wnt act: 44.9

What do the screens show for `Brc1ccc(/C=N/Nc2nc3ccccc3o2)cc1`?
MITF TRPM1 HTS: 99.5; esBAF inh: inconclusive; Casp6 inh: inactive; XiGFP reactiv: inactive; Wnt act: 47.2; NSD2 HMT inh: inactive

Results for COCCn1c(C)cc(/C=C2/SC(=O)N(C(C)C(=O)OC)C2=O)c1C (centres undefined) ?
MITF TRPM1 HTS: 97; esBAF inh: 66; Casp6 inh: inactive; XiGFP reactiv: inactive; Wnt act: inactive; NSD2 HMT inh: inactive

Results for O=C(CCNC(=O)c1ccco1)Nc1nc(-c2ccccc2)cs1 ?
esBAF inh: 53; Casp6 inh: inactive; XiGFP reactiv: inactive; Wnt act: inactive; NSD2 HMT inh: inactive

How did Cc1ccccc1S(=O)(=O)N1C[C@H](O)COC[C@H]2O[C@H](CC(=O)O)CC[C@@H]21 do in these assays?
esBAF inh: inactive; Casp6 inh: inactive; XiGFP reactiv: inactive
